# Assay outcomes deposited in PubChem by several laboratories.
# OX1R antag-1: antagonists of human orexin 1 receptor (OX1R); Orexin/Hypocretin receptor type 1 (Homo sapiens), O43613; OX1R-expressing cells, FRET antagonist read-out; inhibition, % at 6.6 µM; 330,000 compounds, 1.8% hits; in the data active means inhibition mostly above about 38%, no sharp cut-off; inactive means mostly below about 40%;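 further: 0% = agonist challenge alone and 100% = reference antagonist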
# Target sequence (O43613 whole entry, looked up): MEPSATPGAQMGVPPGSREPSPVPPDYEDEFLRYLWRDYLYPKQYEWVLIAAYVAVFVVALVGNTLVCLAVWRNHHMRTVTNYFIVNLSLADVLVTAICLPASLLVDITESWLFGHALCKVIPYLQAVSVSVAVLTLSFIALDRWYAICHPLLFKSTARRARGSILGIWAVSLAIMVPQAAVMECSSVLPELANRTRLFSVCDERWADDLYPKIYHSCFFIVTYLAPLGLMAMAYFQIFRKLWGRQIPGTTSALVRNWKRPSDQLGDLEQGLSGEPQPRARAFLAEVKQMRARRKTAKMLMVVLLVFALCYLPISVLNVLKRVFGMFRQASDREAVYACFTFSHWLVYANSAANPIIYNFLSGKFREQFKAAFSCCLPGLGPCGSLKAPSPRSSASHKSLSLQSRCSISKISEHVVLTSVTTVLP
# TAAR1 antagonist: human TAAR1 antagonists, primary screen, Fluo-8 calcium fluorescence, CHO RD-HGA16 cells. Trace amine-associated receptor 1 (Homo sapiens), Q96RJ0. antagonist. inhibition, % at 3 µM. 360,000 compounds, 1.5% hits;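 active means inhibition above a per-plate cutoff, the mean inhibition of test compounds on that plate plus 3 SD, cut at about 49% in these data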;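 further: 0% = DMSO plus EC80 beta-PEA response and 100% = DMSO alone without agonist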
# Target sequence (Q96RJ0 whole entry, looked up): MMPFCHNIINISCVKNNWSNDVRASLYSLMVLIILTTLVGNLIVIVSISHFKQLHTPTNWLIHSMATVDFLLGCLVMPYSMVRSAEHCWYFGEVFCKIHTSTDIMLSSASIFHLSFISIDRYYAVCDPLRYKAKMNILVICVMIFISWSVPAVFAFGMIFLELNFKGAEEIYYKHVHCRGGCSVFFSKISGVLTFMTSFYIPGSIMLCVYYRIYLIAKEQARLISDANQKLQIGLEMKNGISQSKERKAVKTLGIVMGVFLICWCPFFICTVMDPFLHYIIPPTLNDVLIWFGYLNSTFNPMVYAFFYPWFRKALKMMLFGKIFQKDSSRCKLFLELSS
#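 Material: CHO RD-HGA16 cells bearing hTAAR1; compound dosing: one-point dosing, 3 µM nominal final; schedule: dye loading 75 min at 37 °C, then 30 min room temperature; measured by: calcium fluorescence with Fluo-8; control set: vehicle and agonist controls; replication: n of 1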
# TAAR1 ag: human TAAR1 agonists, primary screen, Fluo-8 calcium fluorescence, CHO RD-HGA16 cells; Trace amine-associated receptor 1 (Homo sapiens), Q96RJ0; vehicle wells 0%, saturating PEA agonist 100%; activation, % at 3 µM; 360,000 compounds, 0.99% hits; AID 624467, 2012;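 active means activation above the mean activation of all test compounds in the run plus 3 SD, cut at about 38% in these data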
#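 test system = CHO RD-HGA16 cells carrying human TAAR1 plus Gα16 | schedule = 17-24 h seeding, 75 min 37 °C dye, 30 min RT | compound dosing = 3 µM single concentration | control set = DMSO and PEA EC100 | replicates = n 1 | signal = Fluo-8 fluorescence, 5 s baseline then 140 s kinetic read | measure = percent activation vs PEA EC100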
# CHO parental Ca: ATP-evoked calcium signal inhibitors, parental CHO, primary screen, counter-screen for OX1R antagonist project, cell-based, fluorescence, Fluo-8 calcium dye; parental CHO-K1, ATP-induced calcium, Fluo-8 fluorescence; inhibition, % at 5.6 µM; 330,000 compounds, 0.63% hits;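 active means inhibition above that plate's mean sample inhibition plus 3 SD, cut at about 26% in these data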;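 further: 0% = ATP-challenged DMSO wells and 100% = DMSO wells without ATP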
#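 Test system: untransfected parental CHO cell line; also added: ATP stimulus; dosing: 5.6 µM, single dose; signal: calcium-sensitive Fluo-8 fluorescence; measure: percent inhibition of ATP-evoked calcium rise, normalized to controls; benchmarks: low control ATP plus DMSO, high control DMSO only; replication: one well per compound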
# OX1R antag-2: OX1R (HCRTR1) antagonists, primary screen, fluorescence, CHO/OX1R cells, Fluo-8 calcium, orexin A; Orexin/Hypocretin receptor type 1 (Homo sapiens), O43613; Fluo-8 calcium fluorescence; inhibition, % at 5 µM; 330,000 compounds, 0.43% hits;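 active means inhibition above its plate's threshold, mean inhibition of all tested compounds on the plate plus 3 SD, cut at about 37% in these data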;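 further: 0% = orexin A challenge wells and 100% = SB-334867-A antagonist wells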
# NTR1 agonist: agonists of human NTR1, primary screen, imaging, U2OS cells, beta-arrestin-GFP, high content; Neurotensin receptor type 1 (Homo sapiens), P30989; NTR1-U2OS beta-arrestin-GFP spot imaging, agonist mode; activation, % at 20 µM; 330,000 compounds, 0.17% hits;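 active means activation at or above 40% of the spot to cytoplasm intensity ratio, with at least 20 cells analyzed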;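 further: 0% = DMSO without peptide and 100% = 100 nM NTR1 peptide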
# TAAR1 ag conf: human TAAR1 agonists, retest of hits, confirmation, Fluo-8 calcium fluorescence, CHO RD-HGA16 cells | 2,400 compounds, 82% hits | scaled: DMSO 0%, maximal phenethylamine 100% | shares compounds with TAAR1 ag | activation, % at 3 µM;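 active means activation above a cutoff set at the run's mean compound activation plus 3 SD, cut at about 39% in these data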
# Ga16 ag counter: nonselective calcium mobilization agonists, CHO-Ga16 cells, counter-screen for hTAAR1 agonist project, cell-based, fluorescence, CHO-Ga16 parental line. shares compounds with TAAR1 ag. Fluo-8 calcium fluorescence; normalized to maximal ATP response, DMSO zero. activation, % at 3 µM. 2,400 compounds, 50% hits. AID 651787, 2012;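 active means activation above the run cutoff, the mean activation over all tested wells plus 3 SD, cut at about 12% in these data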;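 further: 0% = DMSO wells and 100% = maximal ATP response on the peak over basal ratio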
# TAAR1 desensitize: TAAR1 desensitization by agonist hits, confirmation, counter-screen for TAAR1 agonist project, cell-based, fluorescence, tachyphylaxis; shares compounds with TAAR1 ag; CHO RD-HGA16 hTAAR1, Fluo-8 calcium, beta-PEA response inhibition; inhibition, % at 3 µM; 2,400 compounds, 46% hits; AID 651951, 2012;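 active means inhibition above the run cutoff, the mean inhibition of all test compounds plus 3 SD, cut at about 49% in these data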;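 further: beta-PEA stimulus applied at its EC80; loss of beta-PEA calcium signal after compound pretreatment read as receptor desensitization; 0% = DMSO with beta-PEA at EC80 and 100% = DMSO alone without agonist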
# Ga16 nonsel ant: inhibition of ATP-evoked calcium response in CHO-Ga16 cells, counter-screen for TAAR1 agonist project, cell-based, fluorescence; inhibition, % at 3 µM; CHO-Ga16 ATP-induced calcium, Fluo-8 fluorescence; 2,400 compounds, 39% hits; shares compounds with TAAR1 ag; AID 651952, 2012;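 active means inhibition above the plate's mean compound inhibition plus 3 SD, computed per plate, cut at about 22% in these data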;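 further: 0% = EC80 ATP with DMSO and 100% = DMSO wells without ATP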
# An asterisk follows results filed as active; nt = not tested or not shown. Hits are enriched below; roughly 4% of the tested compounds scored in any of these assays.
SMILES,OX1R antag-1,TAAR1 antagonist,TAAR1 ag,CHO parental Ca,OX1R antag-2,NTR1 agonist,TAAR1 ag conf,Ga16 ag counter,TAAR1 desensitize,Ga16 nonsel ant
CCCCCOc1ccc(CSC(=N)N)cc1[N+](=O)[O-],29.6,27.7,59.2*,-9.9,-26.5,2.4,104.4*,58.5*,69.3*,29.3*
O=C(NCc1ccc(F)c(F)c1)c1cccc2c(-c3cccnc3)coc12,nt,43.8,6.8,nt,nt,nt,nt,nt,nt,nt
O=C(c1ccc2c(c1)C(=O)NC2=O)c1ccc2c(c1)C(=O)NC2=O,nt,5.4,4.9,nt,nt,nt,nt,nt,nt,nt
O=C(CNCCc1ccccc1)N1CCc2ccccc2C1,19.6,27.2,81.0*,-26.7,-15.0,0.5,99.0*,3.8,89.0*,5.0
CCCCC(=O)NC(=S)NNC(=O)c1ccc(OC)cc1,8.0,37.8,85.1*,14.1,6.7,-1.3,98.9*,81.5*,51.5*,44.3*
O=C(COC(=O)/C=C/c1cccc(Br)c1)NCc1cccs1,-1.1,-12.5,3.1,-11.1,1.7,0.2,nt,nt,nt,nt
CN(C)c1ccc(C=NCC2COc3ccccc3O2)cc1 (stereo unspecified),11.9,12.7,75.3*,1.2,-8.2,0.8,82.2*,3.7,59.2*,6.9
COc1cc(S(=O)(=O)N2CCOCC2)cc(C(=O)OCC(=O)NC2CCCCC2)c1OC,-4.9,2.5,12.3,-12.8,-7.7,1.2,nt,nt,nt,nt
CC(=C1C(=O)c2ccccc2C1=O)N1CCc2ccccc2C1,20.0,nt,nt,-23.6,2.0,0.8,nt,1.1,nt,0.5
CCn1ncc([N+](=O)[O-])c1C(=O)N1CCc2ccccc2C1,7.5,-10.3,41.8*,11.9,-8.3,0.2,29.5,-0.4,-1.1,1.0
Cc1cccn2c(CNCC3OCCc4ccccc43)c(C(=O)N3CCCCC3)nc12 (stereo unspecified),7.4,44.8,69.2*,-22.0,-36.6,-1.7,74.3*,5.7,60.8*,18.5
CCCCN(C(=O)NC(=O)Nc1cccc(C)c1C)S(C)(=O)=O,8.3,24.9,70.4*,4.5,3.8,10.1,58.5*,18.9*,17.6,10.4
N/C(Cc1cccc2ccccc12)=N\OC(=O)c1ccc2c(c1)OCO2,18.3,48.9*,74.3*,-10.1,-12.8,2.0,15.6,0.7,7.5,9.9
O=C(Nc1nc(-c2cccs2)cs1)c1ccco1,9.6,-9.4,-0.7,-25.8,-26.3,-0.8,nt,nt,nt,nt
Cc1ccc(Sc2ncccc2C(=O)NCC(c2ccc(F)cc2)N2CCOCC2)cc1C (stereo unspecified),8.6,-7.8,2.4,-19.5,-20.5,-1.0,nt,nt,nt,nt
O=C(N/N=C/c1ccccn1)c1ccccc1,15.4,-18.8,0.4,-3.6,-5.4,-1.2,nt,nt,nt,nt
O=[N+]([O-])c1ccc(N/N=C/c2cccc(O)c2)cc1,1.1,46.3,58.8*,13.9,-10.6,4.3,42.8*,6.8,24.7,15.8
Cc1ccc2c(c1)[nH]c1c(=O)n(Cc3ccco3)cnc12,8.9,27.8,72.9*,10.2,-3.7,0.6,101.0*,74.0*,89.3*,65.5*
Cc1ccc(NC(=O)COc2cccc3ccc(C)nc23)c(Br)c1,20.2,89.5*,86.8*,-6.3,-87.3,33.6,2.9,5.1,28.0,22.0*
Cc1ccc2[nH]c(=O)c(CN(Cc3ccco3)S(=O)(=O)c3c(C)ccc4nsnc34)cc2c1,19.1,33.8,15.8,-15.8,-15.9,8.2,nt,nt,nt,nt
CCCCCCCCN1C(=O)[C@@H](CC(=O)NCC2CCCCC2)C[C@@]2(C(=O)OC)C1=C[C@H](C1CCCC1)O[C@@H]2C,nt,-21.1,-0.4,nt,nt,nt,nt,nt,nt,nt
O=C(Nc1ccc(S(=O)(=O)Nc2ncccn2)cc1)C1=NN(c2ccccc2)C(=O)CC1,16.9,-11.7,-0.5,-2.2,-5.0,-0.2,nt,nt,nt,nt
O=C(COC(=O)/C=C/c1ccc(OC(F)F)cc1)NCc1cccs1,7.0,61.2*,82.3*,4.7,7.5,-0.4,15.3,10.6,-1.3,5.2
CC(=O)c1ccc(NC(=O)Nc2ccccc2)cc1,14.1,15.1,53.6*,-3.9,-6.4,0.7,67.8*,11.3,55.4*,14.3
O=C(NCc1ccncc1)Nc1cccc(Cl)c1,12.7,-11.0,5.0,-17.9,-12.2,-2.1,nt,nt,nt,nt
SMILES,OX1R antag-1,TAAR1 antagonist,TAAR1 ag,CHO parental Ca,OX1R antag-2,NTR1 agonist,TAAR1 ag conf,Ga16 ag counter,TAAR1 desensitize,Ga16 nonsel ant
COC(=O)C1=C(C)NC(C)=C(C(=O)OC)C(N2C(=O)CCC2=O)C1 (stereo unspecified),nt,-3.6,2.0,nt,nt,nt,nt,nt,nt,nt
CN(C)CCCCOc1ccc(F)cc1,14.5,16.0,1.0,0.3,-21.6,4.3,nt,nt,nt,nt
O=C(c1ccccc1NS(=O)(=O)c1ccccc1[N+](=O)[O-])N1CCOCC1,13.8,-6.2,1.9,9.9,-9.5,-1.0,nt,nt,nt,nt
Cc1cc(C(=O)NCC(c2ccco2)N2CCCC2)c2ccccc2n1 (stereo unspecified),1.9,11.2,0.5,-14.3,-10.3,1.7,nt,nt,nt,nt
CCCCCCc1cc2cc(-c3nnc(-c4ccccc4O)o3)c(=O)oc2cc1O,11.2,42.5,48.3*,8.0,12.2,-0.3,48.4*,46.4*,59.4*,60.3*
Cc1nc2ncnn2c(N2CCN(C(c3ccccc3)c3ccccc3)CC2)c1C,1.0,38.8,49.0*,16.1,-4.6,21.5,26.9,14.6*,17.2,8.7
COc1ccccc1NC(=O)C(C)OC(=O)CCC1CCCCC1 (stereo unspecified),-3.3,1.7,-2.5,-21.9,-40.1,1.6,nt,nt,nt,nt
